From ChEMBL document CHEMBL3286104, “Synthesis and structure-activity relationship studies in serotonin 5-HT4 receptor ligands based on a benzo[de][2,6]naphthridine scaffold” (Eur J Med Chem, 2014)

What was measured:
[1] = molecular target: T1, 5-hydroxytryptamine receptor 4 (Homo sapiens, UniProt Q13639); assay: Antagonist activity at Rluc-tagged human 5HT4R expressed in human SH-SY5Y cells assessed as inhibition of serotonin-induced receptor/Gbeta1 coupling by BRET assay; format: cell-based
Procedure, shortened: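 Cell-free BRET on enriched membranes (5 µg protein in PBS) from […] neuroblastoma cells retrovirally co-expressing Rluc-tagged human 5-HT4R and RGFP-fused Gβ1. Coupling was induced with 100 nM serotonin and inhibited by ligand at 8 log-spaced concentrations. IC50 for 50% inhibition of coupling was computed from the concentration-inhibition curves.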

[2] = molecular target: 5-hydroxytryptamine receptor 4 (Cavia porcellus, UniProt O70528); assay: Displacement of [3H]GR113808 from Dunkin-Hartley guinea pig brain striatum 5HT4R after 30 mins
Procedure, shortened: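 Striatal crude membranes from decapitated guinea pigs, diluted in 50 mM Hepes pH 7.4, were incubated with [3H]17 (0.2 nM final) at 37 °C for 30 min. Separation by rapid filtration on PEI-treated GF/B filters, then scintillation counting. Nonspecific binding was defined with 30 µM 5-HT. Ki was derived as IC50/(1+L/Kd). Mean ± SEM of 3 independent determinations run in duplicate.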

[3] = molecular target: T1, 5-hydroxytryptamine receptor 4; assay: Partial agonist activity at Rluc-tagged human 5HT4R expressed in human SH-SY5Y cells assessed as effect on serotonin-induced receptor/Gbeta1 coupling by BRET assay; format: cell-based
Procedure, shortened: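 BRET on membranes (5 µg protein in PBS) from […] cells co-expressing Rluc-human 5-HT4R and RGFP-Gβ1, with ligand at 10 µM. The baseline recorded without ligand was subtracted, and the BRET ratio was expressed relative to that obtained with 10 µM serotonin. Means ± SEM of 3 determinations.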

Chain of 5-hydroxytryptamine receptor 4 (Cavia porcellus, UniProt O70528) (O70528 whole entry): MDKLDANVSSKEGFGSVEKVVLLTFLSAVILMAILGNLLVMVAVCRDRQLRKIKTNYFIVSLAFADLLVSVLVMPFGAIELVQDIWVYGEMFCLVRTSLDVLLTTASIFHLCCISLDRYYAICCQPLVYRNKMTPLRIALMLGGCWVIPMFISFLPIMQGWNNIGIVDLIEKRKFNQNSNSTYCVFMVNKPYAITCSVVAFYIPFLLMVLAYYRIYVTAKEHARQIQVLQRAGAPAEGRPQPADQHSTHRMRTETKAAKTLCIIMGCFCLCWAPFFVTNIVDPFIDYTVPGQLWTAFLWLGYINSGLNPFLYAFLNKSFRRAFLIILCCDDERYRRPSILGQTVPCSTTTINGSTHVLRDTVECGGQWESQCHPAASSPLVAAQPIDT
T1 sequence (Q13639 whole entry, the tested form may be a part): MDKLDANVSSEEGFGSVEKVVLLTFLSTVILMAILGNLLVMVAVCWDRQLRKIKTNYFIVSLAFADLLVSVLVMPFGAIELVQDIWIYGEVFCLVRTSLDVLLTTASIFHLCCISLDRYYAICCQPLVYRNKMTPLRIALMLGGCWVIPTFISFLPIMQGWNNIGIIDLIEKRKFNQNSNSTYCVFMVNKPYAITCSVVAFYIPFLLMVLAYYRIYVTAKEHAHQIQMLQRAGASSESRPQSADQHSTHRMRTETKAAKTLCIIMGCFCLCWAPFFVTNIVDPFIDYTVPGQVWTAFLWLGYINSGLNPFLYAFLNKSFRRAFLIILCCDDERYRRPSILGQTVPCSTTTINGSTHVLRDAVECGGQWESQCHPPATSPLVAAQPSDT

COc1cc2c3c(cccc3n1)C(=O)N(CCCN1CCCCC1)C2=O
IC50 [1]: 110 nM
Ki [2]: 44 nM

COc1cc(C(=O)NCCCN2CCCCC2)c2ccccc2n1
Ki [2]: > 1000 nM

O=C1c2cc(N3CCCC3)nc3cccc(c23)CN1CCCN1CCCCC1
Ki [2]: > 1000 nM

O=C1c2cccc3nc(N4CCCC4)cc(c23)C(=O)N1CCCN1CCCCC1
Ki [2]: > 1000 nM

O=C1c2cccc3nc(N4CCCCC4)cc(c23)C(=O)N1CCCN1CCCCC1
Ki [2]: 344 nM

COc1cc(N)c(Cl)cc1C(=O)OCCCN1CCCCC1
Ki [2]: 19 nM
IC50 [3]: 49 nM

COc1cc(C(=O)OCCCN2CCCCC2)c2ccccc2n1
IC50 [1]: 203 nM
Ki [2]: 52 nM

O=C1c2cccc3nc(Cl)cc(c23)C(=O)N1CCCN1CCCCC1
IC50 [1]: 453 nM
Ki [2]: 105 nM

COc1cc2c3c(cccc3n1)CN(CCCN1CCCCC1)C2=O
IC50 [1]: 916 nM
Ki [2]: 283 nM

O=C1c2cc(Cl)nc3cccc(c23)CN1CCCN1CCCCC1
Ki [2]: 563 nM
IC50 [3]: 195 nM
